Measurements published in ChEMBL document CHEMBL4311941, “Development of Multifunctional Histone Deacetylase 6 Degraders with Potent Antimyeloma Activity” (J Med Chem, 2019).
Calls of active or inactive are those of the source. The calls are words filed in the database; no cut-off is given here.

Experiments:
[1] = biological target: Protein cereblon/Histone deacetylase 3 (Homo sapiens) (UniProt O15379+Q96SW2); test: Protac activity at CRBN/HDAC3 in human MM1S cells assessed as HDAC3 degradation measured after 6 hrs by Western blot analysis; assay type: cell-based
[2] = biological target: T1, Protein cereblon/Zinc finger protein Aiolos (Homo sapiens) (UniProt Q96SW2+Q9UKT9); test: Protac activity at CRBN/IKZF3 in human MM1S cells assessed as IKZF3 degradation at 100 nM measured after 6 hrs in presence of HDAC6 inhibitor Next-A by Western blot analysis; assay type: cell-based
Procedure, shortened: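 MM1S cells seeded at 1 × 10^6 per well overnight. Pretreated 1 h with pomalidomide, Next-A, MLN 4924 or DMSO, then given 100 nM degrader or DMSO for 6 h. Lysed in RIPA with protease inhibitors, 10−40 μg protein run on SDS-PAGE and transferred to PVDF. Blots probed for IKZF1/IKZF3, detected by ECL and quantified by densitometry.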

MM1.S [3] = test: Effect on IKZF3 mRNA expression in human MM1S cells at 100 nM measured after 6 hrs by SYBR green dye-based qRT-PCR analysis; assay type: functional, cell-based
Procedure, shortened: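 After treatment, MM1S cells washed twice with cold PBS. Total RNA extracted and normalized, then reverse-transcribed. 10 ng cDNA amplified with SYBR Green: 50 °C 2 min, 95 °C 2 min, then 40 cycles of 95 °C 1 s / 60 °C 30 s, followed by a melt curve. Expression calculated by the 2−ΔΔCt method.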

[4] = biological target: Protein cereblon/Histone deacetylase 4 (Homo sapiens) (UniProt P56524+Q96SW2); test: Protac activity at CRBN/HDAC4 in human MM1S cells assessed as HDAC4 degradation measured after 6 hrs by Western blot analysis; assay type: cell-based
Histone deacetylase 7 = biological target: T2, Histone deacetylase 7 (Homo sapiens, UniProt Q8WUI4); test: Inhibition of human N-terminal tagged human HDAC7 expressed in HEK293T/17 using Boc-[TFA-Lys]-AMC as substrate preincubated for 10 mins followed by substrate addition and measured after 60 mins by fluorescence assay
T2 sequence (Q8WUI4 whole entry): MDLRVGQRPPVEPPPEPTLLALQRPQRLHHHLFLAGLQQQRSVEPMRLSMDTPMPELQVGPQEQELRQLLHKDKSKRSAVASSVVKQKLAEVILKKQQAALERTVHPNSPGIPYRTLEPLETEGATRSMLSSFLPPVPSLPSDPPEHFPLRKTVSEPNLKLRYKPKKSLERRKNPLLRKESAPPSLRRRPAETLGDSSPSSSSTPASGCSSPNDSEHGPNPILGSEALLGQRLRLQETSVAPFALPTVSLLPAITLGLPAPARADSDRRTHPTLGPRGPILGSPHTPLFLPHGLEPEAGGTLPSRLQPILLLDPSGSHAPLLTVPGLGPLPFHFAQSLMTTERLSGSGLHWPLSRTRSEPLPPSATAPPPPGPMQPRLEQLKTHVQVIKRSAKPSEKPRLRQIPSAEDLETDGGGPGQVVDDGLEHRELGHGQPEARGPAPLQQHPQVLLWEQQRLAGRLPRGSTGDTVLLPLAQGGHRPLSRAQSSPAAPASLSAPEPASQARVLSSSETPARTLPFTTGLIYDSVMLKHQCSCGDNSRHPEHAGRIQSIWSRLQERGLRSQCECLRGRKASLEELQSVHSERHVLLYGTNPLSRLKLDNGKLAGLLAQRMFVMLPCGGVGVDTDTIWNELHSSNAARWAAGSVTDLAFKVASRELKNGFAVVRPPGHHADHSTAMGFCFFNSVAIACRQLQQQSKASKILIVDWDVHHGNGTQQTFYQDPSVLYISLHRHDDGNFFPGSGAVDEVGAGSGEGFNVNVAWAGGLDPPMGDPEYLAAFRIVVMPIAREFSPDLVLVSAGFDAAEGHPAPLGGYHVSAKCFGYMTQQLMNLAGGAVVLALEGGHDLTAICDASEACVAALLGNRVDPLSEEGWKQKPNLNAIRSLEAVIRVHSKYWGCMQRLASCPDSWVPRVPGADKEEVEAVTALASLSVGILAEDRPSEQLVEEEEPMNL

[5] = biological target: T3, Protein cereblon/Protein deacetylase HDAC6 (Homo sapiens, UniProt Q9UBN7+Q96SW2); test: Protac activity at CRBN/HDAC6 in human MM1S cells assessed as HDAC6 degradation measured after 6 hrs by ELISA; assay type: cell-based
Procedure, shortened: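 In-cell ELISA: MM1S cells (5 × 10^4 per well) seeded overnight, treated 6 h (dosed as 5× medium; 0.1 nM–1 μM or 10/100 nM). Fixed in 8% formaldehyde/TBS, permeabilized with 0.1% Triton X, peroxidase quenched with 1% H2O2, blocked in 5% BSA. Anti-HDAC6 rabbit mAb (1:1000, 2 h) then HRP secondary; TMB read as OD450 − OD570. Background wells lacked primary antibody. Signal normalized to Janus Green and to DMSO wells, n = 3. DC50/Dmax from three-parameter fit.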
Target sequence in this assay (Q9UBN7 whole entry): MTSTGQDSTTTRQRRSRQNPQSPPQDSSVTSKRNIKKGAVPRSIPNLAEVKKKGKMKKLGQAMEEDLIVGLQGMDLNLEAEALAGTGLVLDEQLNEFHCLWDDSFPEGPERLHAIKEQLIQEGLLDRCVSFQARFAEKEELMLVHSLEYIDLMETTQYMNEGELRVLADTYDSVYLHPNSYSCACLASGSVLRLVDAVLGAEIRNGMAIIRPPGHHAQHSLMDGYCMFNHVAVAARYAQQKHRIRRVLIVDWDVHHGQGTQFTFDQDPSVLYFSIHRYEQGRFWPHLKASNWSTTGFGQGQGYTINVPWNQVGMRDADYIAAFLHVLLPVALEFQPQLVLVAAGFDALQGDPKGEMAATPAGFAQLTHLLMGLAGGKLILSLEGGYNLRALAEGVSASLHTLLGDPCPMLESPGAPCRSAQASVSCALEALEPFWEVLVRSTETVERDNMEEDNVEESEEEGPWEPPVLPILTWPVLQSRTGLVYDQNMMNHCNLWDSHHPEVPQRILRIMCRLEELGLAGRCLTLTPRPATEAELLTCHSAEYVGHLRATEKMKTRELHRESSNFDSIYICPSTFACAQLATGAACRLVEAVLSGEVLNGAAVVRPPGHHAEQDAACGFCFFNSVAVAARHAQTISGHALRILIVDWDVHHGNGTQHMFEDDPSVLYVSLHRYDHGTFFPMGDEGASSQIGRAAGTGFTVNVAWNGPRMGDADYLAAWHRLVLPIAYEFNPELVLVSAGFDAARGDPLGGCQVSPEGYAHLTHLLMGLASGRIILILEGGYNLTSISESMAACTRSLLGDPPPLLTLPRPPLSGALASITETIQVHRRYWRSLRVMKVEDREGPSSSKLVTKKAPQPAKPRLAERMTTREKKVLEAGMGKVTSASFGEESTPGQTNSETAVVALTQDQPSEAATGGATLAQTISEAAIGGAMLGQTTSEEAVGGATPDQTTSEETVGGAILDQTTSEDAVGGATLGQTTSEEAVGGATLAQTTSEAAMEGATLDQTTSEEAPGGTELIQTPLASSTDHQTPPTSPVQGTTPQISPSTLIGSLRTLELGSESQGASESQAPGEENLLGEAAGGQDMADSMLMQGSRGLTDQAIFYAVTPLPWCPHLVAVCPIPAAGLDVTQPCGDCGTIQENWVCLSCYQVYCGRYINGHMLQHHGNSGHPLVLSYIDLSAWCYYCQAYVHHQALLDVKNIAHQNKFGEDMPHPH
Target sequence in this assay (Q96SW2 whole entry): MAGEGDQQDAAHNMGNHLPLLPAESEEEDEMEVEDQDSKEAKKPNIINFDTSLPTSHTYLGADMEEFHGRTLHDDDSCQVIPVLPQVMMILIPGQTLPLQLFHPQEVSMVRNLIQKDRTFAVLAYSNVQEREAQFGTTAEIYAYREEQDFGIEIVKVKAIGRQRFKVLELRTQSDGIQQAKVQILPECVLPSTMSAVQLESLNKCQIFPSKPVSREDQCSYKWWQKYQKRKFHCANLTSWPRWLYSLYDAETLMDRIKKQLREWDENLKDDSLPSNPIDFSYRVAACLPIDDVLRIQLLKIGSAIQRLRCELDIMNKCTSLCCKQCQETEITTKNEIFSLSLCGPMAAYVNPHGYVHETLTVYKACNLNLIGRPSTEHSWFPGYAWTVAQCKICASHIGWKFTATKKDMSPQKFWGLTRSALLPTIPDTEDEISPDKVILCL

[6] = biological target: Histone deacetylase (Homo sapiens) (UniProt Q13547+O15379+Q9UBN7+Q92769+Q9UQL6+Q8WUI4+Q9BY41+Q96DB2+P56524+Q9UKV0+Q969S8); conditions: at 100 nM
[7] = biological target: T1, Protein cereblon/Zinc finger protein Aiolos (Homo sapiens); test: Protac activity at CRBN/IKZF3 in human MM1S cells assessed as IKZF3 degradation at 100 nM measured after 4 hrs by Western blot analysis; assay type: cell-based
Procedure, shortened: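 Time course in MM1S cells (1 × 10^6 cells per well, seeded overnight) under 100 nM degrader. Whole-cell RIPA lysates analysed by 7.5−12% SDS-PAGE and PVDF immunoblot. Primary antibody at 4 °C overnight, HRP secondary 1 h, ECL detection with densitometry.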

[8] = biological target: Cereblon/Ikaros (Homo sapiens) (UniProt Q96SW2+Q13422); test: Protac activity at CRBN/IKZF1 in human MM1S cells assessed as IKZF1 degradation at 100 nM measured after 6 hrs in presence of E3 ligase ligand pomalidomide by Western blot analysis; assay type: cell-based
MM1.S [9] = test: Antiproliferative activity against human MM1S cells assessed as reduction in cell viability measured after 72 hrs by resazurin dye based assay; assay type: functional
Procedure, shortened: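 MM1S cells seeded at 1 × 10^4 per well, left overnight, then given compound or DMSO vehicle (added as 5× dosing medium) for 72 h at 37 °C, 5% CO2. Resazurin added (10× solution, 1 mg/mL), then incubated overnight at 37 °C. OD read at 570 and 600 nm. Viability is relative to vehicle, n = 3. Curves fitted as [inhibitor] vs response (three parameters); test range 0.3 nM–3 μM.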

[10] = biological target: T3, Protein cereblon/Protein deacetylase HDAC6; test: Protac activity at CRBN/HDAC6 in human MCF7 cells assessed as HDAC6 degradation up to 10 uM incubated for 6 hrs by Western blot analysis; assay type: cell-based
Target sequence in this assay (Q96SW2 whole entry, looked up): as the sequence (Q96SW2 whole entry) above
Target sequence in this assay (Q9UBN7 whole entry, looked up): as the sequence (Q9UBN7 whole entry) above

[11] = biological target: T3, Protein cereblon/Protein deacetylase HDAC6; test: Protac activity at CRBN/HDAC6 in human MM1S cells assessed as HDAC6 degradation at 100 nM measured after 1 to 4 hrs by Western blot analysis; assay type: cell-based
Target sequence in this assay (Q96SW2 whole entry, looked up): as the sequence (Q96SW2 whole entry) above
Target sequence in this assay (Q9UBN7 whole entry, looked up): as the sequence (Q9UBN7 whole entry) above

MM1.S [12] = test: Induction of apoptosis in human MM1S cells assessed as cleavage of casapse3 measured after 48 hrs by Western blot analysis; assay type: functional, cell-based

T1 sequence (Q96SW2 whole entry, looked up): as the sequence (Q96SW2 whole entry) above
T1 sequence (Q9UKT9 whole entry, looked up): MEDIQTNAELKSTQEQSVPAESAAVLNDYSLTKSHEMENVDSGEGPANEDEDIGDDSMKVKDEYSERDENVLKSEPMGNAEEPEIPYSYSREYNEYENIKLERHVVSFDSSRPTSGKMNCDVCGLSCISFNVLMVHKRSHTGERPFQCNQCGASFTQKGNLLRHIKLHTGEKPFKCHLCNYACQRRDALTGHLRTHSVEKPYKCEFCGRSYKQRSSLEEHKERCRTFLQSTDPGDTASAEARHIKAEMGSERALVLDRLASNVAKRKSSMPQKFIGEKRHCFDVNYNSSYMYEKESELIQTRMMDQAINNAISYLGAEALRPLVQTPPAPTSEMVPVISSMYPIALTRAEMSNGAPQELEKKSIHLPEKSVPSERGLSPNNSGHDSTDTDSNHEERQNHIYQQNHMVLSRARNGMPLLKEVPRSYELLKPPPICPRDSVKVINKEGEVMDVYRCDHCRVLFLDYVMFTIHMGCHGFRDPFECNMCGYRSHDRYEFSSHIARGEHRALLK
Chain of Protein cereblon/Histone deacetylase 4 (Homo sapiens) (P56524 whole entry, looked up): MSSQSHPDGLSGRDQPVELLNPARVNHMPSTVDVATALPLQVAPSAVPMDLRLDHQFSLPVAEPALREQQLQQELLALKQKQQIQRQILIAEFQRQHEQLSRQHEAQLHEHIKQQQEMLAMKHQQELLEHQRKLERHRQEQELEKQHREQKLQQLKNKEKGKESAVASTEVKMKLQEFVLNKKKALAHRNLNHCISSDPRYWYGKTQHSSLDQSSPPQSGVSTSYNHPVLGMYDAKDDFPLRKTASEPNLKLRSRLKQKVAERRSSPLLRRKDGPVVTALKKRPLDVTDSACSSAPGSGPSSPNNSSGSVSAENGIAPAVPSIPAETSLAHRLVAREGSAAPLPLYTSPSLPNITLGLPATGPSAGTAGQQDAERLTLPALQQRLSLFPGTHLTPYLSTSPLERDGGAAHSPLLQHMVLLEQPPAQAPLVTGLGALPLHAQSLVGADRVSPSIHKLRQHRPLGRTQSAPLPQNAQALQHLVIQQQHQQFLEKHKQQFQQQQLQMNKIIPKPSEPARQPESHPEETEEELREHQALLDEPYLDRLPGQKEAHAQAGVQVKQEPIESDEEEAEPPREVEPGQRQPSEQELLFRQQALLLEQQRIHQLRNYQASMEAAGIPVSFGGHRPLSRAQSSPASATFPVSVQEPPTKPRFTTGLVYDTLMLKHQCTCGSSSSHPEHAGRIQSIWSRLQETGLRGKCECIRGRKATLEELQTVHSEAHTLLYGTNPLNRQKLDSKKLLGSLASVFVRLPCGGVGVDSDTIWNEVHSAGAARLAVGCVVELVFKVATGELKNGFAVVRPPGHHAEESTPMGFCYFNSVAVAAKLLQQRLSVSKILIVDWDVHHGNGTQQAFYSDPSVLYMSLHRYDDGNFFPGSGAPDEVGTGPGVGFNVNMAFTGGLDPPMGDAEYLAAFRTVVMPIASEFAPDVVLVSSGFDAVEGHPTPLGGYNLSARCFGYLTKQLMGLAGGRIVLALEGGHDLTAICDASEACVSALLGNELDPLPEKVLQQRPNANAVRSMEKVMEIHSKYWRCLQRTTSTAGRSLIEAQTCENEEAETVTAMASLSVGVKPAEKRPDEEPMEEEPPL
Chain of Protein cereblon/Histone deacetylase 4 (Homo sapiens) (Q96SW2 whole entry, looked up): as the sequence (Q96SW2 whole entry) above
Chain of Protein cereblon/Histone deacetylase 3 (Homo sapiens) (O15379 whole entry, looked up): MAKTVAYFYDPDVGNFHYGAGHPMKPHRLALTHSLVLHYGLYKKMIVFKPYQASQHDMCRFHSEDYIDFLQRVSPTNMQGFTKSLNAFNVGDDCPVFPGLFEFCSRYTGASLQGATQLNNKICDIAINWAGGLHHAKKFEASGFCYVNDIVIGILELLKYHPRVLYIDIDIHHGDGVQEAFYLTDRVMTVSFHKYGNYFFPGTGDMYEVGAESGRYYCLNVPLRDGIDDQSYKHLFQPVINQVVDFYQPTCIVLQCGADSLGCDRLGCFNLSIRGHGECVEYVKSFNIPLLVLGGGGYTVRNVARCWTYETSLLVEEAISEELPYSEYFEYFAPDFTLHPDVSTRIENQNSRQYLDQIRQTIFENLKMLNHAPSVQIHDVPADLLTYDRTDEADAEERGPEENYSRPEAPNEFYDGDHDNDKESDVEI
Chain of Protein cereblon/Histone deacetylase 3 (Homo sapiens) (Q96SW2 whole entry, looked up): as the sequence (Q96SW2 whole entry) above

- Activity [1]: inactive
- Activity [2]: Active
- Activity [4]: inactive
- IC50 (Histone deacetylase 7): 300 to 30000 nM
- DC50 [5]: 1.64 nM
- inhibition [6]: inactive
- Activity [7]: Active
- Activity [8]: Active
- EC50 (MM1.S [9]): 74.9 nM
- Activity [10]: Active
- Activity [11]: Dose-dependent effect
Compound: CCCCN(Cc1ccc(C(=O)NO)cc1)C(=O)Nc1ccc(OCCCCCn2cc(CNc3cccc4c3C(=O)N(C3CCC(=O)NC3=O)C4=O)nn2)cc1 (stereo not drawn)
- Activity (MM1.S [3]): Active
- Activity (MM1.S [12]): Dose-dependent effect
